For experiment [1], the target named is Proto-oncogene tyrosine-protein kinase receptor Ret (Homo sapiens, UniProt P07949). In words: Inhibition of recombinant human GST-tagged RET cytoplasmic domain (658 to 1114 residues) expressed in baculovirus expression system using 5'FAM-EPLYWSFPA as substrate preincubated for 60 mins followed by substrate addition by microfluidic assay.
In experiment [2] the target is Vascular endothelial growth factor receptor 2 (Homo sapiens, UniProt P35968). The experiment is described as follows: Inhibition of recombinant human His-tagged VEGFR2 cytoplasmic domain (789 to 1356 residues) expressed in baculovirus expression system using peptide substrate preincubated for 60 mins followed by substrate addition by microfluidic assay.
Experiment [3] deals with T1, SHC-transforming protein 1 (Homo sapiens) (UniProt P29353).
T1 sequence (whole entry): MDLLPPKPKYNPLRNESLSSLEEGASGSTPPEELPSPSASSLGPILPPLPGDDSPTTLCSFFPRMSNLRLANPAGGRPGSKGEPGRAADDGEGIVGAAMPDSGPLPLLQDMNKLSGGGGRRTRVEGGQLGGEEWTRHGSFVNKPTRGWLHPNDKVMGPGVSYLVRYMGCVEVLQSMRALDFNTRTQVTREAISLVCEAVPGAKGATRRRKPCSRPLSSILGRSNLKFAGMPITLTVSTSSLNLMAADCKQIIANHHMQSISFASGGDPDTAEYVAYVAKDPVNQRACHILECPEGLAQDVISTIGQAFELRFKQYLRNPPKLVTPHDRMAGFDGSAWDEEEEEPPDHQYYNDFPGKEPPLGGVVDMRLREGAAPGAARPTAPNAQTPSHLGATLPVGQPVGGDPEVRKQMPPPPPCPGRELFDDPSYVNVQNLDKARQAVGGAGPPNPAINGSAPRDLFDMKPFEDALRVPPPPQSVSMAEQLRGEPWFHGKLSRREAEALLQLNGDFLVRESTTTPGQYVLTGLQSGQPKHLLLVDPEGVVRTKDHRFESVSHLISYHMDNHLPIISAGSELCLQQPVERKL
The experiment is described as follows: Effect on SHC phosphorylation in RET deficient human Nthy-ori 3-1 cells at 1 to 100 nM measured after 2 hrs by western blot analysis.

For experiment [4], the target named is T2, Centrosomal protein 43/RET (Homo sapiens) (UniProt P07949+O95684). The experiment is described as follows: Inhibition of FGFR1OP/RET isoform 9 (unknown origin) expressed in mouse NIH/3T3 cells assessed as reduction in RET phosphorylation at Y905 residue at 1 to 100 nM measured after 2 hrs by Western blot analysis. Format: cell-based. Put shortly:
(§1)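 Serum-starved RAT1 (RET point mutants) or NIH3T3 (RET rearrangements) cells expressing short RET-9 isoform, treated 2 h; 50 μg total lysate immunoblotted with anti-phospho-Y1062 and anti-phospho-Y905 RET antibodies, normalized to total RET; ECL detection. Compound from 50 mM DMSO stock diluted in growth medium.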

The target of experiment [5] is T2, Centrosomal protein 43/RET (Homo sapiens). The experiment is described as follows: Inhibition of FGFR1OP/RET isoform 9 (unknown origin) expressed in mouse NIH/3T3 cells assessed as reduction in RET phosphorylation at Y1062 residue at 1 to 100 nM measured after 2 hrs by Western blot analysis. The class given is cell-based. Put shortly:
as §1

The test system of experiment [6] is Proto-oncogene tyrosine-protein kinase receptor Ret (Homo sapiens), P07949 [C634W]. The experiment is described as follows: Inhibition of Ret isoform 9 C634W mutant in human TT cells assessed as reduction in phosphorylation at Y1062 residue at 0.3 to 30 nM measured after 2 hrs by Western blot analysis. The class given is cell-based.
Experiment [7] has as its target T3, Coiled-coil domain-containing protein 6/Tyrosine-protein kinase receptor RET (Homo sapiens) (UniProt P07949+Q16204). The experiment is described as follows: Inhibition of CCDC6/RET in human TPC1 cells assessed as reduction in RET phosphorylation at Y1062 residue at 0.3 to 30 nM measured after 2 hrs by Western blot analysis. Format: cell-based.
The test system of experiment [8] is Proto-oncogene tyrosine-protein kinase receptor Ret (Homo sapiens), P07949 [C634W]. The experiment is described as follows: Inhibition of Ret isoform 9 C634W mutant in human TT cells assessed as reduction in SHC phosphorylation at 0.3 to 30 nM measured after 2 hrs by Western blot analysis. The class given is cell-based.
Experiment [9] has as its target T3, Coiled-coil domain-containing protein 6/Tyrosine-protein kinase receptor RET (Homo sapiens). In words: Inhibition of CCDC6/RET in human TPC1 cells assessed as reduction in SHC phosphorylation at 0.3 to 30 nM measured after 2 hrs by Western blot analysis. The class given is cell-based.
Experiment [10] concerns the target T1, SHC-transforming protein 1 (Homo sapiens). The experiment is described as follows: Effect on SHC phosphorylation in RET deficient human BCPAP cells at 1 to 100 nM measured after 2 hrs by western blot analysis. The class given is cell-based.
The subject of a further experiment is A549. The experiment is described as follows: Effect on MAPK phosphorylation in RET deficient human A549 cells at 1 to 100 nM measured after 2 hrs by western blot analysis. The class given is cell-based.
In the next experiment the test system is BaF3. In words: Cytotoxicity against mouse BAF3 cells assessed as reduction in cell proliferation supplemented with fresh medium containing compound for every 2 to 3 days and measured daily. Format: cell-based. Put shortly:
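Ba/F3 cells (parental with IL-3 10 ng/mL; RET/C634R, RET/M918T, NCOA4-RET stable transfectants, RET-51 isoform) were seeded at 200000/well in 10% FCS. Drug or vehicle was added the day after plating, with medium changed every 2–3 days, and cells were counted daily. […] This was a single experiment in triplicate.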

The test system of experiment [11] is Proto-oncogene tyrosine-protein kinase receptor Ret (Homo sapiens), P07949 [M918T]. The experiment is described as follows: Inhibition of RET […] M918T mutant (unknown origin) expressed in mouse BAF3 cells assessed as reduction in RET phosphorylation at Y905 residue at 0.3 to 30 nM measured after 2 hrs by Western blot analysis. The class given is cell-based. Put shortly:
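Ba/F3 cells stably expressing long-isoform RET-51 mutants (electroporation), cultured in RPMI/10% FCS without IL-3; RET phosphorylation read by Western blot with anti-phospho-Y905 and anti-phospho-Y1062 antibodies, ECL detection.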

The test system of experiment [12] is 8505C. In words: Effect on MAPK phosphorylation in RET deficient human 8505C cells at 1 to 100 nM measured after 2 hrs by western blot analysis. Format: cell-based.
Experiment [13] deals with 8505C. The experiment is described as follows: Cytotoxicity against RET deficient human 8505C cells supplemented with fresh medium containing compound for every 2 to 3 days measured during compound dosing. The class given is functional, cell-based. The method, boiled down:
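Human RET-negative lines were seeded in six-well plates at 10000 cells/well, in 5% FCS (Nthy-ori-3-1) or 10% FCS (BCPAP, 8505-C, CALU-1, A549, PC-9). Drug or vehicle was added the day after plating, with medium changed every 2–3 days. Cells were counted every 2–3 days. IC50 was fitted from the last day of the growth curves.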

Another experiment deals with Mus musculus. In words: Antitumor activity against BALB/c nu/nu mouse implanted with mouse NIH/3T3 cells harboring HRAS G12V mutant assessed as reduction in tumor formation at 1 to 10 mg/kg, po administered once daily via gavage for 3 days. Format: functional, organism-based. The method, boiled down: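 Nude mice (female BALB/c nu/nu, 6 weeks old) received subcutaneous dorsal inoculation (both sides) of NIH3T3 cells transformed by RET/C634Y (200000) or HRAS/G12V (50000). Four days later, before tumors appeared, mice were randomized to 1.0, 3.0 or 10 mg/kg/day oral gavage (8 mice/group) or vehicle (8 mice). Vehicle was 80% H2O, 19.875% Tween 20, 0.125% xanthan gum. Tumors were measured by caliper every 2–3 days, with volume = A×B²/2.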

pIC50: −log10 of the molar value. The source made the active and inactive calls. The rule behind the calls is not given here. A value given as a limit tells only on which side of the number the result lay.

T3 sequence (P07949 29-1114 limits assumed): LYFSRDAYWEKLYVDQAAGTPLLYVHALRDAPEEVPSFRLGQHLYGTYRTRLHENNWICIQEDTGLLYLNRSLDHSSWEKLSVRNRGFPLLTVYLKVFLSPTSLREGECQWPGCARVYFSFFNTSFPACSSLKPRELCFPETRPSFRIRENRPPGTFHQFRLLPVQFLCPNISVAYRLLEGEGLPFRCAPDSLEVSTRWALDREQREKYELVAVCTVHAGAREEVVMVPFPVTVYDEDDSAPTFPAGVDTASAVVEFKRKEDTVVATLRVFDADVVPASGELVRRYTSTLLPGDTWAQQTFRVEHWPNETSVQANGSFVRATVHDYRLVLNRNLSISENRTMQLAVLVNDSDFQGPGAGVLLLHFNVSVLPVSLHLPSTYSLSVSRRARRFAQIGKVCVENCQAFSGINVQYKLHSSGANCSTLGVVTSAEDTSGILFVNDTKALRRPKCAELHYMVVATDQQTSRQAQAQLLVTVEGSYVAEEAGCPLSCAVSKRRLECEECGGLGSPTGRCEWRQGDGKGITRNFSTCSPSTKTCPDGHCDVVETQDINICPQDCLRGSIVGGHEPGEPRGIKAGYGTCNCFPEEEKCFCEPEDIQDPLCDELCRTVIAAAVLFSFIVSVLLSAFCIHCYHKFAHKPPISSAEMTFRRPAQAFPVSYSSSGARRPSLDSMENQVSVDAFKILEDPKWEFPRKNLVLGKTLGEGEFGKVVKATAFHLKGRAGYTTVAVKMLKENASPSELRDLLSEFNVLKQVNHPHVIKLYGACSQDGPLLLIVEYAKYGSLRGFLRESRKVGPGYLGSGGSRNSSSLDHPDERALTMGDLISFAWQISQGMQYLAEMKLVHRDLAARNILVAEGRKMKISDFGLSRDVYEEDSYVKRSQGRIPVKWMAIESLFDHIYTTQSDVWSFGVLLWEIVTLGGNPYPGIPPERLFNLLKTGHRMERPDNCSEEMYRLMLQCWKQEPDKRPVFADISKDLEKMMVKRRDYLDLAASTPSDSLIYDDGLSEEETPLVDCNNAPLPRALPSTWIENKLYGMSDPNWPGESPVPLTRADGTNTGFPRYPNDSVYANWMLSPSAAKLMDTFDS
T3 sequence (Q16204 2-474 partner limits assumed): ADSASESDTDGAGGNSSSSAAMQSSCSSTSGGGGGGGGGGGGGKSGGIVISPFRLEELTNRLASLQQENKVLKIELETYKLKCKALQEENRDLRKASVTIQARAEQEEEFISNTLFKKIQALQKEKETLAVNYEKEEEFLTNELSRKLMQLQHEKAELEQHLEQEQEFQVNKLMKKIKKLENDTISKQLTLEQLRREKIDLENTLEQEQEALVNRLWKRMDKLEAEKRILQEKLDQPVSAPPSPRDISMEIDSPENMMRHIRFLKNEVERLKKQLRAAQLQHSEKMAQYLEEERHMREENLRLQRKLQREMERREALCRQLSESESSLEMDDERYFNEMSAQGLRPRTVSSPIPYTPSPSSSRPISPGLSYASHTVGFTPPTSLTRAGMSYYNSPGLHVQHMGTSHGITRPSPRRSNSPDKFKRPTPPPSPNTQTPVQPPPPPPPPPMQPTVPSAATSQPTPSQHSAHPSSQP
Proto-oncogene tyrosine-protein kinase receptor Ret (Homo sapiens), P07949 [C634W], sequence (P07949 whole entry C634W, the tested form may be a part, canonical isoform): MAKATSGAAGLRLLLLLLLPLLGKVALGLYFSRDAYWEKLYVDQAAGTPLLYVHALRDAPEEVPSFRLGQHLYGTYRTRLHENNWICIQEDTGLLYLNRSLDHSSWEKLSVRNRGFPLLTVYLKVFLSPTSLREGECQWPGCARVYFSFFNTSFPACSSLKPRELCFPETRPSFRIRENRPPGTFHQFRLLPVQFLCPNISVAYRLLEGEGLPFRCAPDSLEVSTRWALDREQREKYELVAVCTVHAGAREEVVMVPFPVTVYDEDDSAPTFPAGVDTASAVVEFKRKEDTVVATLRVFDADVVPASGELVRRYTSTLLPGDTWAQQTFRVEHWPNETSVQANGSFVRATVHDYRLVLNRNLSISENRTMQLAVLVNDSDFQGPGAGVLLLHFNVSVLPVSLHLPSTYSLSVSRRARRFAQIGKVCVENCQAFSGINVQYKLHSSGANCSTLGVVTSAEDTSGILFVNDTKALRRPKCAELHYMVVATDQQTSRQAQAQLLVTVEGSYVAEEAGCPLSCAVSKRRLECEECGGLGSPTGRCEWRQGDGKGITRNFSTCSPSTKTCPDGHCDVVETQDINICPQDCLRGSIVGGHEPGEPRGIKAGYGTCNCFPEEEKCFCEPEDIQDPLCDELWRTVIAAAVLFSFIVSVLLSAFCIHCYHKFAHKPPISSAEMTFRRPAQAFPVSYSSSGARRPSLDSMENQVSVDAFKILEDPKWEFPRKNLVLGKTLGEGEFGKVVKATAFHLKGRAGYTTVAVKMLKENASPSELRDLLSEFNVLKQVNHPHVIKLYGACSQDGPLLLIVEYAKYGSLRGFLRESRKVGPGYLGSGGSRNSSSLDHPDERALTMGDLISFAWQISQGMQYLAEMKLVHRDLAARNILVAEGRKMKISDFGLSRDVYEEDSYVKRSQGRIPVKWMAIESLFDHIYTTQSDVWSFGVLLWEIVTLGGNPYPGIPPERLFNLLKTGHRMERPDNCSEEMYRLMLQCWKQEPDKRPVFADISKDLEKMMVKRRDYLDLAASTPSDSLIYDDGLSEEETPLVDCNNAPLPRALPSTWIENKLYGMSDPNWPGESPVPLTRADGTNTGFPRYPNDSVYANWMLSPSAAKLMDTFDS
T2 sequence (O95684 whole entry, looked up, canonical isoform): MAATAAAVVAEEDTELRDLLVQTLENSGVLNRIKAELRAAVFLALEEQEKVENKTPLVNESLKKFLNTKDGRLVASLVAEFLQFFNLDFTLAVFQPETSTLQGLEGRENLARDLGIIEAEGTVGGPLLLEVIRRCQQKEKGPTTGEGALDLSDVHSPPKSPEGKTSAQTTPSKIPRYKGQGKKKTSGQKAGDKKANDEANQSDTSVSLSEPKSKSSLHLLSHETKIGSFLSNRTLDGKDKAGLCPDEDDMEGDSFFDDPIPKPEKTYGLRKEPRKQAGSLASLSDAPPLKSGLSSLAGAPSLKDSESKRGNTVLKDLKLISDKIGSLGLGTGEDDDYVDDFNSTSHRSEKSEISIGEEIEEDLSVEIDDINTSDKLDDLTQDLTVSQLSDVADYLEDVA
T2 sequence (P07949 whole entry, looked up, canonical isoform): as the sequence (P07949 whole entry C634W, the tested form may be a part, canonical isoform) above, with W634C counted along it
Vascular endothelial growth factor receptor 2, sequence (P35968 whole entry, the tested form may be a part): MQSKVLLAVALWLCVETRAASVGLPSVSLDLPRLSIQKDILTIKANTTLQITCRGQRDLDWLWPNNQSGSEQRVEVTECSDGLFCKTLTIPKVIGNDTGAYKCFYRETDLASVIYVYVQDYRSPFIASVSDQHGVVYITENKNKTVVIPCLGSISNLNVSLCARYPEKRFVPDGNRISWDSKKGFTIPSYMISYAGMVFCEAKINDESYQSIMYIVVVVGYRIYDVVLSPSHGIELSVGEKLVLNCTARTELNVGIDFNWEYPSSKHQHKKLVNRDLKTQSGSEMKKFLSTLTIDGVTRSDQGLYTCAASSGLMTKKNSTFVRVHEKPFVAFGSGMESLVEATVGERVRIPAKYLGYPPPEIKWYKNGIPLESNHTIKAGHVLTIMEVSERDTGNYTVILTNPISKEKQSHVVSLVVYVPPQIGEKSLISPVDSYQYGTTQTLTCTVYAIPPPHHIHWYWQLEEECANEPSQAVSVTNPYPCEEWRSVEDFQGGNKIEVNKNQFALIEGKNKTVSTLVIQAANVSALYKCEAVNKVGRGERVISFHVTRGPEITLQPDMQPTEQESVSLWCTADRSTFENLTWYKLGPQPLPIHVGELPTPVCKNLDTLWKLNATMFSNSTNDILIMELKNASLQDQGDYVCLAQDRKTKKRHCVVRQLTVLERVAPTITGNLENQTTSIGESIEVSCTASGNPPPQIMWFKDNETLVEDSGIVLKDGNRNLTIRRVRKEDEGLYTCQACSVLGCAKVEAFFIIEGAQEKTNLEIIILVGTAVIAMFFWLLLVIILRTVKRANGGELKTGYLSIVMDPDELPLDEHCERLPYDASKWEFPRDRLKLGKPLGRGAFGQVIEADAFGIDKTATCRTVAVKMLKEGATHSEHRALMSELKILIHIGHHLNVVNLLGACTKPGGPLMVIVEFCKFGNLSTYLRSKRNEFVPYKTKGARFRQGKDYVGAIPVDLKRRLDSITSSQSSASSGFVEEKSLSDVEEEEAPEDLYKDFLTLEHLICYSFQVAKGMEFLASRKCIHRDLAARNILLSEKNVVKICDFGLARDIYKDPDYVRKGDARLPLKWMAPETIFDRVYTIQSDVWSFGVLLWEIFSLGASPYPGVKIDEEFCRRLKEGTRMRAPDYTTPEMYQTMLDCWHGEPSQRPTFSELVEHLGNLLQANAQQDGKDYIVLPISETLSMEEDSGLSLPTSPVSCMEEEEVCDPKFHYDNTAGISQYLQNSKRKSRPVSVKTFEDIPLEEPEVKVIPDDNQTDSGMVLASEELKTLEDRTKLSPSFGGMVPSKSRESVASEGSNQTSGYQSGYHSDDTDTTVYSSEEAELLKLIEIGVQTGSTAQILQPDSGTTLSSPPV
Proto-oncogene tyrosine-protein kinase receptor Ret, sequence (P07949 whole entry, the tested form may be a part): as the sequence (P07949 whole entry C634W, the tested form may be a part, canonical isoform) above, with W634C counted along it
Proto-oncogene tyrosine-protein kinase receptor Ret (Homo sapiens), P07949 [M918T], sequence (P07949 whole entry M918T, canonical isoform): as the sequence (P07949 whole entry C634W, the tested form may be a part, canonical isoform) above, with W634C, M918T counted along it

In the case of `CC(C)(C)c1cc(NC(=O)Cc2ccc(-n3cnc4cc(-c5ccc(S(C)(=O)=O)cc5)ccc43)cc2)no1`, the pIC50 in experiment [1] is 9.00; in experiment [2], 8.52; with BaF3, below 7.00; with 8505C [13], below 7.00. Moreover, the result (in experiment [3]; in experiment [10]; in the experiment with A549; in the experiment with 8505C [12]; in the experiment on Mus musculus) was inactive. In addition, the inhibition result in experiment [4], in experiment [5], in [6], in experiment [7], in experiment [8] and in experiment [9] was “Active” each time. For the same compound, the inhibition entry in experiment [11] is “Active”.

The record behind these values is ChEMBL document CHEMBL4354879, “Bioisosteric Discovery of NPA101.3, a Second-Generation RET/VEGFR2 Inhibitor Optimized for Single-Agent Polypharmacology” (J Med Chem, 2020).
